# Laboratory results as given in ChEMBL document CHEMBL4376807, “Hydroxamic Acid Derivatives of β-Carboline/Hydroxycinnamic Acid Hybrids Inducing Apoptosis and Autophagy through the PI3K/Akt/mTOR Pathways” (J Nat Prod, 2019).
# Calls of active or inactive are those of the source. The calls are words filed in the database; no cut-off is given here.
# Assays:
# [1] = biological target: Histone deacetylase 3 (Homo sapiens, UniProt O15379); test: Inhibition of human HDAC3 using Boc-Lys (Ac)-AMC as substrate incubated for 60 mins by fluorimetric assay
# Sequence of Histone deacetylase 3 (O15379 whole entry): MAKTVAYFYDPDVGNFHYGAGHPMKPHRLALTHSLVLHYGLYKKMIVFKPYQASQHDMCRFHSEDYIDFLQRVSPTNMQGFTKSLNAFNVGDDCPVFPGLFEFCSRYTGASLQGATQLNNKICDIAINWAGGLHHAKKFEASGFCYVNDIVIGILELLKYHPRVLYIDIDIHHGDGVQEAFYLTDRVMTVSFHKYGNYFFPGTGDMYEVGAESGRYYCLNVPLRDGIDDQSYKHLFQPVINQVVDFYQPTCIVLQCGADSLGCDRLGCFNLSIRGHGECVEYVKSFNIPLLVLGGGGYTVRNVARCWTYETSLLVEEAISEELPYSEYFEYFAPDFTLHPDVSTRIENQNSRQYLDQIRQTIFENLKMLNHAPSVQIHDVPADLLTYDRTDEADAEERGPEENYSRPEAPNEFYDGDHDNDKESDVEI
# [2] = biological target: T1, Histone deacetylase 8 (Homo sapiens, UniProt Q9BY41); test: Inhibition of human HDAC8 using Boc-Lys (Ac)-AMC as substrate incubated for 60 mins by fluorimetric assay
# T1 sequence (Q9BY41 whole entry): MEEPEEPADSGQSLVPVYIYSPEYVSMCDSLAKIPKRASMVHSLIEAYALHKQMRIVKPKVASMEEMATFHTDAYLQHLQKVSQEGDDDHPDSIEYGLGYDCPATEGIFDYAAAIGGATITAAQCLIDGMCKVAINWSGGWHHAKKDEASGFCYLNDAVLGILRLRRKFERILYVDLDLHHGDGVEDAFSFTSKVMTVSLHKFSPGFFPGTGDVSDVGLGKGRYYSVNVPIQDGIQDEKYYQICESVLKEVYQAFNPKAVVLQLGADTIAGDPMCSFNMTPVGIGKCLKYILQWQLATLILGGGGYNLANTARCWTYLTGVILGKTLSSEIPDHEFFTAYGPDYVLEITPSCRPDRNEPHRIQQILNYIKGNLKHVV
# [3] = system: Bel-7402; test: Induction of apoptosis in human Bel7402 cells assessed as increase in cleaved caspase-3 level at 5 uM after 72 hrs by Western blot analysis; type: functional, cell-based
# Procedure, shortened: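 Subconfluent Bel7402 cells (1.5 × 10^5/mL) exposed to vehicle or compound for 72 h, then lysed. Lysates (0.05 mg/lane) run on 12% SDS-PAGE, transferred to nitrocellulose, blocked in 5% nonfat milk. Probed for Bax, Bcl-2, cleaved caspase-3 and cleaved PARP, with HRP secondary and chemiluminescence. Levels normalized to β-actin; three separate assays, mean ± SD.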
smiles,measurement,setting,value
COc1ccc(-c2nc(NCCCOc3ccc(/C=C/C(=O)NO)cc3OC)cc3c2[nH]c2ccccc23)cc1,IC50,[1],148 nM
same,IC50,[2],> 1000 nM
same,Activity,[3],Active
